Published values collected from several papers.
Read-out: enzyme activity
Action: inhibitor
IGF1R phosphorylated: Insulin-like growth factor 1 receptor, phosphorylated (IGF1R, Homo sapiens, UniProt P08069)
IGF1R: Insulin-like growth factor 1 receptor (IGF1R, Homo sapiens, UniProt P08069)

SMILES	target	test	conditions	remaining activity [%]
CCN(CC)c1ccc(C2=NNC(=O)CC2C)cc1[N+](=O)[O-] (stereo not shown)	IGF1R phosphorylated		10 µM	102
Nc1nc(NC2CCCCC2)sc1C(=O)c1ccccc1	IGF1R		10 µM	80
Cn1c(=O)n(-c2ccc(C(C)(C)C#N)cc2)c2c3cc(-c4cnc5ccccc5c4)ccc3ncc21	IGF1R		10 µM	72
CCN(CC)CCNC(=O)c1c(C)[nH]c(/C=C2\C(=O)Nc3ccc(F)cc32)c1C	IGF1R		0.1 µM	75
O=C(Nc1cnn(-c2csc(C(=O)NC3COC3)c2)c1)Nc1ccccc1Cl	IGF1R		5 µM	95.8
COc1cc(Nc2cnc(C#N)c(O[C@H](C)CN(C)C)n2)ncc1-c1cnn(C)c1	IGF1R	radiometric	10 µM	73
CC(C)(C)C(=O)c1sc(NC2CCCCC2)nc1N	IGF1R		10 µM	118
CCCOc1ccc(OC)c(F)c1C(=O)c1ccc(C(=O)N[C@@H]2CNC[C@H]2NC(=O)c2ccc3[nH]ncc3c2)cc1	IGF1R phosphorylated		10 µM	76
Cc1cnc(NC2CCOCC2)nc1-n1cnc(C(=O)NC(CN)c2cc(F)cc(Cl)c2)c1 (stereo not shown)	IGF1R phosphorylated	radiometric	1 µM	108
CC(C)(C)c1nc(-c2cccc(NS(=O)(=O)c3c(F)cccc3F)c2F)c(-c2ccnc(N)n2)s1	IGF1R	radiometric	1 µM	81
Cc1[nH]c(/C=C2\C(=O)Nc3ccc(F)cc32)c(C)c1C(=O)N[C@H]1CCN(C(=O)N(C)C)C1	IGF1R		0.1 µM	115
Cc1ccc(NC(=O)c2ccc(C)c(C(F)(F)F)c2)cc1C#Cc1nn(C2CCC(O)CC2)c2ncnc(N)c12 (stereo not shown)	IGF1R phosphorylated		10 µM	91
COc1cc(Cl)c(C(=O)N[C@@H](CN[C@H]2CC[C@@H](N)CC2)Cc2ccc(C#N)cc2)cc1-c1ccc(CN[C@H](C)c2ccc(C)cc2)o1	IGF1R phosphorylated		1 µM	117
